This is a sample that favours compounds with a hit; in the whole collection about 3.9% have one here.
XBP1 UPR activ: adaptive UPR (XBP1) activation; CHO-XBP1 luciferase reporter, IRE1-XBP1 UPR activation, luminescence; percent of tunicamycin response, DMSO as zero; activation, % at 20 µM; hit rate 0.33% among 330,000; AID 463104;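 active = versus positive control, 20 µM dose yields 30% or more activation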;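 also: 100% = tunicamycin at 10 µg/mL and 0% = DMSO only wells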
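Test system: CHO-XBP1 luciferase reporter cells | Buffer or medium: Serum-containing F12 medium, 10% FBS | Schedule: 6 h compound exposure at 37 °C, 5% CO2 | Detection: Steady-Glo luciferase glow luminescence, 10 min after reagent addition | Read-out basis: Activation, % of tunicamycin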
Gli-Sufu antag: antagonists of Gli-Sufu signaling. hit rate 0.74% among 340,000. inhibition, % at 5 µM. Sufu-KO-LIGHT fibroblasts, Gli luciferase reporter luminescence. AID 588413;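 active = inhibition above about 55%, limit read from the data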;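 also: 0% = DMSO-treated cells and 100% = wells with medium but no cells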
UPR CHOP act: apoptotic UPR (CHOP) activation. CHO-CHOP luciferase reporter, luminescence; percent of tunicamycin response over DMSO baseline. activation, % at 10 µM. hit rate 0.34% among 330,000;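 active = at 10 µM dose, activation of 40% or more, normalized to positive control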;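 also: 100% = tunicamycin at 10 µg/mL and 0% = DMSO alone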
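System: CHO CHOP reporter cells. Amount: 500 cells per well. Buffer or medium: F12 medium, 10% FBS. Compound dosing: one dose, 10 µM in 0.5% DMSO. Incubation: 6 h compound exposure at 37 °C after overnight seeding. Technique: Steady-Glo luciferase luminescence. Benchmarks: tunicamycin and DMSO controls.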
CHOP inh: CHOP inhibition in unfolded protein response; hit rate 3.8% among 220,000; AID 2732; inhibition, % at 10 µM; CHO-K1 CHOP-promoter luciferase, tunicamycin-induced, 15-18 h;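 active = compounds that reduced the stress-induced luciferase reporter signal by more than about 70% of percent inhibition, limit read from the data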;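 also: 0% = tunicamycin plus vehicle and 100% = wells without tunicamycin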
Jurkat NFkB inh: inhibitors of the PMA/ionomycin-induced NF-kB reporter in Jurkat cells. PMA/ionomycin-induced NF-kB luciferase reporter, luminescence. inhibition, % at 4 µM. hit rate 0.53% among 330,000. AID 435003; in the data active = inhibition above about 50%
697 NFkB inh: lowers PMA/ionomycin-induced NF-kB signal in 697 B cells; 697 B-cell NF-kB luciferase reporter, 16 h; inhibition, % at 4 µM; hit rate 0.33% among 330,000; AID 435022; in the data active = inhibition above about 35%
Active calls of the source: *; nt = no result given.

SMILES	XBP1 UPR activ	Gli-Sufu antag	UPR CHOP act	CHOP inh	Jurkat NFkB inh	697 NFkB inh
O=C(Nc1cc(Cl)ccc1Cl)C1CC(=O)N(c2ccc(Br)cc2)C1 (centres undefined)	0	10	1	70*	-19	5
O=C(Nc1ccc(NC(=O)c2ccccc2O)cc1)Nc1ccc(F)cc1F	7	-10	3	71*	0	-32
COc1ccc(C(=O)Nc2ccc(Cl)cc2F)cc1S(=O)(=O)N1CCCC1	-1	-7	1	nt	-6	-5
COc1ccc(NC(=O)COc2ccc(C)c(C)c2)cc1S(=O)(=O)N1CCCCC1	1	7	2	nt	-7	-16
Cc1nn(Cc2c(Cl)cccc2Cl)c(Cl)c1/C=C/C(=O)OCC(=O)NCC(F)(F)F	4	25	-3	75*	29	-7
CCCCC(=O)Nc1nn(CC)c2nc3c(C)cccc3cc12	-4	3	0	nt	10	4
CCCN(C(=O)CSc1ccccc1C(=O)O)C1CCS(=O)(=O)C1 (centres undefined)	3	-2	0	nt	-17	0
COc1ccc(OC)c(C(=O)CSc2nccc(-c3ccc(Br)cc3)n2)c1	5	4	-1	80*	31	-55
Cc1ccc(S(=O)(=O)NC2CCCCC2)cc1	-1	-12	2	nt	7	21
O=C(CC1SC(N2CCCCC2)=NC1=O)Nc1cccc(C(=O)NCc2ccc(F)cc2)c1 (centres undefined)	-1	-5	1	nt	2	1
COc1cc(NC(=O)c2cccs2)c(C(=O)OCC(=O)NCc2ccccc2)cc1OC	4	6	-1	87*	-5	-3
CN(C)CCNc1nc2sc3c(c2c(=O)n1CCc1ccccc1)CCCCC3	8	20	5	2	17	7
COc1ccccc1CCC(=O)N1CCN(S(=O)(=O)c2cc(C(F)(F)F)ccc2Cl)CC1	0	-2	-1	nt	-5	-37
CCc1ccc(N2CC(C(=O)OCC(=O)NC3CC3)CC2=O)cc1 (centres undefined)	1	8	-2	nt	1	-5
C=C(C)c1cccc(C(C)(C)NC(=O)Nc2cc(C)ccn2)c1	0	6	4	92*	0	-31
Cc1ccc(N2C(=O)c3cccc4c([N+](=O)[O-])ccc(c34)C2=O)c2cccnc12	-4	12	-3	95*	32	-45
O=C(CC1CCCCC1)OCn1nnc2ccccc2c1=O	-1	-9	-1	82*	-3	2
Fc1cccc(-c2cc3nc(-c4ccccc4)cc(N4CCC5(CC4)OCCO5)n3n2)c1	0	4	5	31	11	2
COc1ccc(NC(=O)N(C)C[C@H]2Oc3ccc(NC(=O)Nc4c(C)noc4C)cc3C(=O)N([C@H](C)CO)C[C@@H]2C)cc1	-1	7	1	nt	2	-3
COc1cc2c(cc1OC)CN(C(=O)C(CCSC)NS(=O)(=O)c1ccc(C)cc1)CC2 (centres undefined)	-3	15	2	nt	-9	7
Fc1ccc(Nc2nc(-c3ccncc3)nc3ccccc23)cc1	-1	11	4	90*	-16	16
COc1ccc(CNC(=O)COC(=O)c2[nH]c(C)c(C(C)=O)c2C)cc1OC	-1	-5	-1	nt	0	14
ON=C1c2cc(OCCN3CCCCC3)ccc2-c2ccc(OCCN3CCCCC3)cc21	-7	17	6	nt	-5	-3
COc1ccc(-c2[nH]ncc2N=Nc2ccccc2)cc1	2	2	2	73*	-5	-68
CCOC(=O)c1c(C)nc2ccc(Cl)cc2c1-c1ccccc1	-5	5	0	82*	2	20
SMILES	XBP1 UPR activ	Gli-Sufu antag	UPR CHOP act	CHOP inh	Jurkat NFkB inh	697 NFkB inh
COc1cc(CNC2CCCC2)cc(Cl)c1OCc1ccccc1Cl	14	-1	-2	74*	-1	-2
CCN(C(=O)COC(=O)CN(C)S(=O)(=O)c1ccc(NC(C)=O)cc1)C1CCS(=O)(=O)C1 (centres undefined)	-2	-2	-2	nt	5	14
C/C(=N\NC(=O)c1ccccc1O)C1CC1	-5	-7	3	nt	-9	-2
COc1ccc(N2CCN(CCS(=O)(=O)c3cc(Cl)ccc3Cl)CC2)cc1	-1	3	2	nt	1	11
CCC(SC1=NCCS1)C(=O)Nc1nnc(-c2ccccc2OC)s1 (centres undefined)	2	0	2	86*	-3	-4
COc1ccc(CN2CC(=O)N3[C@H]4c5ccccc5OC[C@@H]4[C@H](c4ccccc4)[C@]3(C)C2=O)cc1	-4	0	2	nt	-10	2
Cc1cccc(N2CCN(C(=S)Nc3ccc4nc(N5CCN(C)CC5)cc(C)c4c3)CC2)c1C	nt	7	nt	105*	nt	nt
CCc1cc2cc3c(cc2nc1SCC(=O)Nc1cc(C)on1)OCO3	15	-1	10	95*	-7	3
CCCc1cc(=O)[nH]c(SCC(=O)Nc2cccc(S(=O)(=O)N3CCOCC3)c2)n1	0	-10	-1	nt	-6	21
CC(C)CCC(C(=O)NC(C)c1ccccc1)C(=O)NC(C)c1ccccc1 (centres undefined)	0	3	-1	nt	-6	-5
Cc1cc(C)cc(NC(=O)Cn2c(SCc3cc(C)ccc3C)nc3ccncc32)c1	nt	nt	nt	-9	nt	nt
COc1cccc(CN(C)C(=O)c2ccc(COc3ccc(Cl)cc3)cc2)c1OC	7	20	6	nt	-39	-19
Cc1ccc(C2CC(c3cccs3)=NN2C(=O)CSc2nc(=O)n3cc(C)ccc3n2)cc1 (centres undefined)	-1	2	0	nt	0	-11
COc1ccc(NC(=O)C(Cc2cc(C)cc(C)c2)C(C)C(=O)O)cc1 (centres undefined)	-2	-10	1	nt	-2	1
Cc1oc(-c2ccc(Cl)cc2)nc1CSCC(=O)NC1CCN(Cc2ccccc2)CC1	0	-8	-1	nt	29	-37
COc1ccc(Cl)cc1S(=O)(=O)N1CCN(Cc2ccc3c(c2)OCO3)CC1	2	-1	1	73*	10	14
O=C(CCl)N1N=C(c2ccco2)CC1c1cccs1 (centres undefined)	nt	2	nt	90*	nt	nt
OC(CNCc1ccc(Cl)cc1)(c1ccccc1)c1ccc(F)cc1 (centres undefined)	-1	18	-2	75*	-3	3
Clc1cccc(CN2CCCCCC2)c1	0	-1	0	nt	7	0
O=C(CSc1nnc(-c2ccc(Br)cc2)o1)Nc1cccc2ccccc12	1	-31	-1	70*	-15	-13
COc1cccc(/C=N/NC(=O)CCn2c3ccccc3c3ccccc32)c1	-1	nt	-3	89*	15	5
O=C(CSc1nnc(-c2ccccc2)o1)Oc1ccc(Br)cc1	-3	3	-2	81*	2	2
CC1CCN(S(=O)(=O)c2ccc(Br)s2)CC1	-1	0	0	75*	15	-15
